In the library only some 3.6% were active in any assay of this set; here they are far more common.
Hsp70 activator – switches on Hsp70 transcription; HeLa Hsp70 promoter luciferase reporter, luminescence; scaled: vehicle 0, proteasome-inhibitor control 100%; activation, % at 10 µM; 200,000 compounds, 0.04% hits; AID 1203;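 active = activation above the mean across all tested compounds plus 3 SD, cutoff set per campaign, cut at about 5.5% in these data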
HSF1 inh – HSF1 inhibition | NIH3T3-HGL HSE-luciferase, MG132-induced, luminescence 8 h; stronger effect = lower value | 300,000 compounds, 0.77% hits | activity change, negative = inhibition, % at 7.5 µM (by protocol);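 active = more than half of replicate wells show activity change below -50%, luminescence cut by over half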;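 also: luciferase reports HSF-1 transcriptional activity via heat shock element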
PERK inhibitor – inhibitors of human PERK kinase; Q9NZJ5; CHO PERK-DD fusion, SEAP luminescence translation reporter; inhibition, % at 5.6 µM; 220,000 compounds, 0.17% hits; AID 1416;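 active = inhibition above the mean inhibition of all tested compounds plus 3 SD, set separately per screening campaign, cut at about 2.9% in these data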;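 also: PERK kinase domain activated by AP20187 dimerizer at 100 nM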
STAT3 activator – STAT3 signaling activation | 190,000 compounds, 0.91% hits | U3A cells, IL-6 STAT3-luciferase reporter, luminescence; 100% = signal with IL-6 EC80 alone | activation (% of control), % at 5.6 µM;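 active = activation above the screen-wide mean of compound activation plus 3 SD, cut at about 130% in these data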
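Test system: STAT3-luciferase reporter U3A cells; Detection: reporter luminescence signal; Times: 1 h compound pre-exposure, 6 h IL-6 stimulation, 37 °C; Benchmarks: IL-6-only high control; Also added: IL-6 stimulus at 33 ng/mL final.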
PolyA inh – inhibitors of polyadenylation in S. cerevisiae | S. cerevisiae SKY197-pL101 polyadenylation reporter, beta-gal luminescence; efflux-impaired pdr1/pdr3 knockout yeast; score 100 = 6 SD above DMSO | activity score, % at 12 µM | 300,000 compounds, 0.02% hits;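 active = lowest replicate activity score at least 50, where 100 means six control SD above control mean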;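 also: yeast exposed to compound for 9 h at 30 °C; higher score means more reporter readthrough which indicates perturbed polyadenylation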
AHR activator – human AHR activation | P35869 | AID 2796 | AHR-responsive luciferase reporter cells, luminescence | activation, % at 5 µM | 320,000 compounds, 2.5% hits; in the data active = activation above about 47%
Target sequence (P35869 whole entry, looked up): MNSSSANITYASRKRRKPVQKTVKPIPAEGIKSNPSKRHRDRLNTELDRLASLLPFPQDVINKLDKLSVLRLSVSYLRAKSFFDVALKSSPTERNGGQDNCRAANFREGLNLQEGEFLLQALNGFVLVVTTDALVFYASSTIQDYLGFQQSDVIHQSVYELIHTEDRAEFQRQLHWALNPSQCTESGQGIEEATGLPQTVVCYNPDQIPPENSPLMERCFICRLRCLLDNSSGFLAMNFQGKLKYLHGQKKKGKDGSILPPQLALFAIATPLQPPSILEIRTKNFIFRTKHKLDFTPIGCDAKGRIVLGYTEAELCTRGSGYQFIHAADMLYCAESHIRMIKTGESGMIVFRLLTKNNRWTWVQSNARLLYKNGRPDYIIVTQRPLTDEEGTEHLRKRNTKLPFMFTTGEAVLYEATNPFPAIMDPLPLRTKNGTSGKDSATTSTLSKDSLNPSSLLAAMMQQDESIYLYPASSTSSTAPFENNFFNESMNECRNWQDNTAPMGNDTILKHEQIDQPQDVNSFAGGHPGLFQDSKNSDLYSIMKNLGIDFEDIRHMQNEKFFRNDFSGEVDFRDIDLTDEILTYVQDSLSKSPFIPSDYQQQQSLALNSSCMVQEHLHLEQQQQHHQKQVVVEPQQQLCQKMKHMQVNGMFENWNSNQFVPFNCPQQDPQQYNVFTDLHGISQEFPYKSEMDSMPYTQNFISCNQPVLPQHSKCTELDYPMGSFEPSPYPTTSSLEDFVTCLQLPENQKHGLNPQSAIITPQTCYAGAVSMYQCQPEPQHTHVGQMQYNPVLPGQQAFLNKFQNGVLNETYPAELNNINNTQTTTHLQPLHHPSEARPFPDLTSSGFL
Hits are given with their value; 0 = inactive; ? = inconclusive; - = no result given.

SMILES	Hsp70 activator	HSF1 inh	PERK inhibitor	STAT3 activator	PolyA inh	AHR activator
O=c1cc(-c2ccccc2Cl)oc2c(Br)ccc(O)c12	0	0	0	0	0	47.4
Cc1cccnc1NC(=O)c1c(O)c2ccccc2n(C)c1=O	0	0	0	133.1	0	53.5
O=C(NCCCn1ccnc1)c1cc2ccccc2oc1=O	0	0	0	0	0	0
CN1CCN(c2nc(C#N)cc(-c3ccccc3)n2)CC1	0	0	0	0	0	0
COCCOc1cc(Nc2nnc(C(F)(F)F)s2)c(Cl)cc1Cl	0	0	0	0	0	0
CCc1cc(C(=O)N(Cc2ccccc2)c2c(N)n(CCOC)c(=O)[nH]c2=O)sc1C	-	0	-	-	?	0
COc1ccccc1/C=C\C=N\NC(=O)CCn1nnc2ccccc21	0	0	0	0	0	74.1
Clc1ccc(Nc2ccc(Cl)nn2)cc1	-	-55	0	-	0	0
O=C(Nc1nc2c(s1)CCCC2)c1cccs1	0	-	0	0	-	59
NC(=O)c1ccc(Cn2c(C(=O)c3cc(Cl)c(N)c(Cl)c3)c3ccccc3[n+]2[O-])cc1	-	-	-	-	-	78.4
N#Cc1c(N)n(C2OC(CO)C(O)C2O)c2ncnc(N)c12 (configuration not stated)	-	78.4	-	-	-	-
COc1cc(OC)cc(C(=O)Nc2nc3ccc(S(C)(=O)=O)cc3s2)c1	0	0	0	0	0	49.0
COc1ccc(/C(O)=C2/C(=O)C(=O)N(c3ncccn3)C2c2ccc(F)cc2)cc1 (configuration not stated)	-	0	0	-	0	0
C=CCNC(=S)Nc1ccc(F)cc1F	0	0	0	0	0	0
COC(=O)c1cc(S(=O)(=O)NCc2cccc(Br)c2)c[nH]1	-	0	-	-	0	0
O=C(CSc1nc2ccccc2c2c1CCCC2)N1CCOCC1	-	0	-	-	0	0
NC(=O)c1ccccc1NS(=O)(=O)c1ccccc1	0	0	0	0	0	0
O=C(O)c1cccc(COc2ccccc2Cl)c1	-	-86	-	-	0	0
CCCc1c(C(=O)Nc2ccc(OC)cc2)cnn1-c1ccccc1	-	0	0	-	0	73
COc1ccc(C(=O)NCCNc2nc3cc(C)c(C)cc3cc2C)cc1	-	0	-	-	0	62.7
CCN(C[C@H]1N[C@@](CC)(C(=O)OC)[C@H]2C(=O)N(C)C(=O)[C@@H]12)S(=O)(=O)c1ccc(OC)cc1	-	-	-	-	-	0
CCOc1cc(C#N)ccc1OCC(=O)N1CCN(C(=O)c2cccs2)CC1	-	-	-	-	-	0
c1ccc(-c2nc(-n3nc4ccccc4n3)nc3ccccc23)cc1	0	0	0	0	0	0
COC(=O)CN1C(=O)Nc2ccc(Cl)cc2C1c1ccccc1 (configuration not stated)	-	0	-	-	0	0
Cc1c(OCC(=O)OC(C)(C)C)ccc2c3c(c(=O)oc12)CCC3	0	0	0	0	0	0
SMILES	Hsp70 activator	HSF1 inh	PERK inhibitor	STAT3 activator	PolyA inh	AHR activator
Cc1ccc(-c2nc3cnccn3c2Nc2ccc3c(c2)OCO3)o1	0	0	0	0	0	52.8
COc1ccc(OC)c(NC(=O)C2CCCN(S(=O)(=O)c3c(C)nn(C)c3C)C2)c1 (configuration not stated)	-	-71.6	-	-	0	0
CC1CCC(NC(=O)C(=O)Nc2ccc3c(c2)OCO3)CC1 (configuration not stated)	-	0	-	-	0	49.4
COc1ccc(-c2nc3ccc(C)cn3c2NCc2ccc3c(c2)OCO3)cc1	0	0	0	0	0	69.2
NC(=Nc1nc(-c2ccccn2)cc2ccccc12)c1ccccn1	-	57.5	-	-	-	-
COc1ccccc1Nc1nc(NCCC(C)C)nc(N)c1[N+](=O)[O-]	-	0	0	-	0	49
O=C(c1cc(F)c(F)cc1Cl)N1CCN(c2ncccn2)CC1	-	0	-	-	0	0
c1ccc(CNc2nc(-c3ccccc3)nc3ccccc23)cc1	-	0	-	-	0	0
CN(C(=O)/C=C/c1ccccc1)C1CCCCC1	-	0	-	-	0	0
Cc1cc(C)nc(NC(=S)Nc2cccc(F)c2)c1	-	0	0	-	0	48
CCOC(=O)c1c(C)[nH]c2cc(Br)c(OC)cc12	0	-	0	0	0	51
CCOC(=O)c1c(NC(=S)Nc2ccc(Cl)cc2)sc(C)c1C	0	0	0	0	0	-
CCOC(=O)c1[nH]c2ccccc2c1NC(=O)c1ccco1	0	0	0	0	0	0
CC(=O)c1ccc(NC(=S)N2CCN(CCN3C(=O)c4cccc5cccc(c45)C3=O)CC2)cc1	0	0	0	0	0	122
O=C(N/N=C/c1cccc(C(F)(F)F)c1)c1ccc(O)cc1	0	-74.5	0	0	0	0
COc1ccc2nc(COC(=O)c3cccs3)c(C(C)=O)[n+]([O-])c2c1	-	-54	0	-	0	0
O=C(O)CCC(=O)Nc1ccc(N=Nc2ccccc2)cc1	0	0	0	0	0	-
Cc1cnc(C(=O)Nc2ccccc2F)cn1	0	0	0	0	0	0
CCCCNC(=O)[C@H]1C[C@H]1[C@@H](O)[C@H](CO)NC(=O)[C@H](COCc1ccccc1)NC(=O)OC(C)(C)C	-	0	-	-	0	0
S=C(NCCCn1ccnc1)Nc1cccc(Cl)c1	0	0	0	0	0	49.1
CCC(=O)Nc1c(-c2ccccc2)c(=O)c2ccccc2n1C	-	0	0	-	0	0
COc1ccc(OC)c(S(=O)(=O)NCC(c2cccs2)N2CCc3ccccc3C2)c1 (configuration not stated)	-	0	-	-	0	0
O=C(CSc1nc2ccccc2c(=O)[nH]1)Nc1ccc(N2CCOCC2)c(Cl)c1	-	0	-	-	0	0
CN=c1scc(-c2ccco2)n1/N=C/c1ccc(O)c(O)c1	0	-82.8	0	0	0	-
CCOC(=O)c1c(NC(=O)COC(=O)CCOc2ccc(C)cc2)sc(C(=O)N(C)C)c1C	-	0	-	-	0	0
SMILES	Hsp70 activator	HSF1 inh	PERK inhibitor	STAT3 activator	PolyA inh	AHR activator
CSc1ccc(C2c3[nH]c4ccccc4c3CCN2C(=O)c2ccnn2C)cc1 (configuration not stated)	0	0	0	149.9	0	0
O=C(N/N=C/c1ccc(C(F)(F)F)cc1)c1ccc(O)cc1	0	0	0	0	0	0
COc1ccccc1NC(=S)N(Cc1ccco1)Cc1cc2cc(C)cc(C)c2[nH]c1=O	0	0	0	0	0	72
CCC(=O)CCC(=O)c1ccc2ccccc2c1	0	-57.9	0	0	0	0
O=C(O)CN1C(=O)/C(=C\c2cccc(OCc3ccccc3F)c2)SC1=S	-	0	-	-	0	0
O=C(CCCNC(=O)c1ccc(Cl)cc1)Nc1ccc(Br)cc1	-	0	-	-	0	70.6
CCOC(=O)n1c(SCC(N)=O)nc2ccccc21	0	-65.4	0	0	0	0
CCN1C(=S)N[C@@H](CCc2ccccc2)C(C(=O)OC)=C1C	-	0	-	-	0	53.0
CC1CCN(c2nc(-c3ccncc3)nc3ccccc23)CC1	0	0	0	0	0	0
O=c1c2ccccc2nc(/C=C/c2cc(Br)ccc2O)n1CCCO	-	0	-	-	0	0
CC(Nc1c[nH]c(=O)[nH]c1=O)c1ccccc1 (configuration not stated)	-	0	-	-	0	-
c1ccc2c(-c3cn4ccccc4n3)c[nH]c2c1	0	0	0	0	0	54
Cn1cnc([N+](=O)[O-])c1Oc1ccccc1	0	0	0	0	0	0

Screening data: PubChem, several laboratories
